Consider 17 compounds from publication PMC8458242 (Biochimie, 2021).

One data set concerns CMV AD169. Briefly: Anti-CMV activity in WS1 cell cultures. The data set is classed as cell-based, Human cytomegalovirus. To be noted: human fibroblast WS1 cell line infected with CMV AD169, 5 days, n=3.
A short description of data set [1]: Viability assay in WS1 cell cultures. The data set is classed as cell-based, human. As to conditions: human, WS1 cells.
A short description of data set [2]: Viability assay in MT-4 cell cultures. The data set is classed as cell-based, Human. As to conditions: human, MT-4 cells.
The next data set deals with CMV (AD169). Put plainly: Anti-CMV activity in HIV-1/CMV coinfected human tissues ex vivo. The data set is classed as cell-based, Human cytomegalovirus. To be noted: for inhibition of number of CMV DNA copies/μL: HIV-1/CMV-coinfected human lymphoid tissue, 10 μM, 15 days. An outline of the steps: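 Human tonsil tissue blocks (2-3 mm) cultured on collagen sponge at the air-liquid interface in RPMI 1640 with 15% FBS. Blocks pretreated with test compound (10 μM) 12 h before simultaneous infection with HIV-1 X4LAI.04 and CMV AD169 stocks. Medium changed every 3 days; 15 days at 37°C. CMV DNA in culture medium measured by real-time PCR, as percent of untreated control. Means ± SEM, 3 or 6 donors.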

The next data set deals with HIV-1 (X4LAI.04). Put plainly: Anti-HIV-1 activity in HIV-1/CMV coinfected human tissues ex vivo. To be noted: for inhibition of HIV-1 replication by controls: coinfected tissues, control drugs, concentration not given, n=3; for inhibition of cumulative production of p24gag: HIV-1/CMV-coinfected human lymphoid tissue, 10 μM, 15 days. The data set is classed as cell-based. The gist of the method: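 Tonsillar tissue blocks (2-3 mm) kept on collagen sponge at the air-liquid interface, RPMI 1640 with 15% FBS. Pretreated with test compound at 10 μM 12 h before coinoculation with HIV-1 X4LAI.04 and CMV AD169. Medium changed every 3 days; cultured 15 days at 37°C. p24gag in medium measured by Luminex bead assay, as percent of untreated control. Means ± SEM, 3 or 6 donors.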

The test system of a further data set is CMV. As to conditions: cited from earlier work.
Data set [3] concerns MT-4 cells. As to conditions: cited from earlier work.
In data set [4] the test system is MT-4 cells. Briefly: Viability assay in MT-4 cell cultures. The data set is classed as cell-based, Human.
The test system of another data set is WS1 cells. Briefly: Viability assay in WS1 cell cultures. The data set is classed as cell-based, human. As to conditions: read-out: Cytotoxicity CC50; WS1 cell line, MTT, three days.
In data set [5] the test system is esterase from porcine liver. Put plainly: Hydrolysis of the compounds by esterase from porcine liver. To be noted: Tris-HCl buffer pH 8.2, 37 °C.
The subject of a further data set is HIV-1 X4LAI.04. Briefly: Anti HIV-1 activity in human tonsillar tissue ex vivo. The data set is classed as cell-based. To be noted: 12 days.
For data set [6], the system named is esterase from porcine liver.
The mark [7] stands for this setting: 1 nM (first of five concentrations ranging from 1 nM to 10 μM).
[8] abbreviates: 10 μM (fifth of five concentrations ranging from 1 nM to 10 μM).
Where [9] appears, read: fourth of five concentrations ranging from 1 nM to 10 μM.
[10] abbreviates: second of five concentrations ranging from 1 nM to 10 μM.
[11] abbreviates: third of five concentrations ranging from 1 nM to 10 μM.

What is called CC50 is the concentration at which the toxic effect on the cells reaches its halfway point.

“Also recorded” adds a separate entry of the source. Read-outs that look alike come from different tables or passages of the source. Where only a bound is given, the exact number is not on record here.

Turning to `O=C(O)Cn1c(=O)ccn(CCCOc2ccc(Br)cc2)c1=O` [2a, [3-[3-(4-bromophenoxy)propyl]-2,6-dioxo-3,6-dihydropyrimidin-1(2H)-yl]acetic acid], in the data set on CMV AD169, the “Antiviral activity EC50 ± SD” value is “inactive”. In [1], this compound registered a CC50 at 3 days of 965 µM.
The compound `O=C(O)Cn1c(=O)ccn(CCCCCOc2ccc(Br)cc2)c1=O` [2b, [3-[5-(4-bromophenoxy)pentyl]-2,6-dioxo-3,6-dihydropyrimidin-1(2H)-yl]acetic acid] registered a CC50 at 3 days in data set [1] of 749 µM.
In the case of `O=C(O)Cn1c(=O)ccn(CCCCCCOc2ccc(Br)cc2)c1=O` [2c, [3-[6-(4-bromophenoxy)hexyl]-2,6-dioxo-3,6-dihydropyrimidin-1(2H)-yl]acetic acid], the CC50 at 3 days was above 100 µM in data set [2] and 724 µM in data set [1]. The “inhibition of CMV by control compounds” value in the data set with CMV (AD169) (coinfected tissues, control compounds, concentration not given, n=3) was 68.6 ± 11.3%.
On to `O=C(O)Cn1c(=O)ccn(CCCCCCCCOc2ccc(Br)cc2)c1=O` [2d, [3-[8-(4-bromophenoxy)octyl]-2,6-dioxo-3,6-dihydropyrimidin-1(2H)-yl]acetic acid], for which the midpoint of cytotoxicity in data set [1], the CC50 at 3 days, lay at 90.5 µM.
On to `O=C(O)Cn1c(=O)ccn(CCCCCCCCCCOc2ccc(Br)cc2)c1=O` [2e, [3-[10-(4-bromophenoxy)decyl]-2,6-dioxo-3,6-dihydropyrimidin-1(2H)-yl]acetic acid], for which the “Antiviral activity EC50 ± SD” value with CMV AD169 is “inactive”. Also, the CC50 at 3 days in data set [1] worked out at 164 µM.
For the compound `O=C(O)Cn1c(=O)ccn(CCCCCCCCCCCCOc2ccc(Br)cc2)c1=O` [2f, [3-[12-(4-bromophenoxy)dodecyl]-2,6-dioxo-3,6-dihydropyrimidin-1(2H)-yl]acetic acid], in the data set with CMV AD169, the “Antiviral activity EC50 ± SD” value was “inactive”. In data set [1], this compound gave a CC50 at 3 days of 22 µM.
For `Nc1ccn([C@@H]2CS[C@H](CO)O2)c(=O)n1` [3TC, (−)-L-2′,3′-dideoxy-3′-thiacytidine], the “inhibition of HIV-1 replication by controls” value in the data set with HIV-1 (X4LAI.04) worked out at 99.7 ± 0.2%. Also, the “effect on CMV replication / anti CMV activity” value in the data set on CMV is reported as “no effect on CMV replication”. Also, the CC50 with MT-4 cells [3] is above 100 µM.
For `Cc1cn([C@H]2C[C@H](N=[N+]=[N-])[C@@H](COC(=O)Cn3c(=O)ccn(CCCOc4ccc(Br)cc4)c3=O)O2)c(=O)[nH]c1=O` [3a, (3'-azido-3'-deoxytimidine)-2-(3-((4-bromophenoxy)propyl)-2,6-dioxo-2,3-dihydropyrimidin-1(6H)-yl)acetate], the CC50 was 82.1 µM in the data set on MT-4 cells [4] and 347 µM with WS1 cells.
With `Cc1cn([C@H]2C[C@H](N=[N+]=[N-])[C@@H](COC(=O)Cn3c(=O)ccn(CCCCCOc4ccc(Br)cc4)c3=O)O2)c(=O)[nH]c1=O` [3b, (3'-azido-3'-deoxytimidine)-2-(3-((4-bromophenoxy)pentyl)-2,6-dioxo-2,3-dihydropyrimidin-1(6H)-yl)acetate], the figures for the CC50 in the data set on MT-4 cells [4] and in the data set on WS1 cells were above 100 µM and 173 µM, respectively. For the same compound, the “T1/2 of hydrolysis by esterase” value in data set [5] lay in the range of 7 to 8 h.
As for `Cc1cn([C@H]2C[C@H](N=[N+]=[N-])[C@@H](COC(=O)Cn3c(=O)ccn(CCCCCCOc4ccc(Br)cc4)c3=O)O2)c(=O)[nH]c1=O` [3c, (3'-azido-3'-deoxytimidine)-2-(3-((4-bromophenoxy)hexyl)-2,6-dioxo-2,3-dihydropyrimidin-1(6H)-yl)acetate], the CC50 in the data set with MT-4 cells [4] is above 100 µM; in the data set on WS1 cells, 393 µM. Besides, the “inhibition of HIV-1 replication” value in the data set on HIV-1 X4LAI.04 (setting [7]) is 0 ± 0.5%; with HIV-1 X4LAI.04 (setting [8]), 96.2 ± 1.0%; in the data set on HIV-1 X4LAI.04 (setting [9]), 76.5 ± 3.3%; in the data set with HIV-1 X4LAI.04 (setting [10]), 17.9 ± 8.2%; in the data set with HIV-1 X4LAI.04 (setting [11]), 31.4 ± 7.7%. The “inhibition of cumulative production of p24gag” value with HIV-1 (X4LAI.04) turned out to be 97.2 ± 2.1%. Also, the “inhibition of number of CMV DNA copies/μL” value in the data set on CMV (AD169) amounted to 86.9 ± 3.3%. The “T1/2 of hydrolysis by esterase” value in data set [5] is 7 to 8 h.
Consider `Cc1cn([C@H]2C[C@H](N=[N+]=[N-])[C@@H](COC(=O)Cn3c(=O)ccn(CCCCCCCCOc4ccc(Br)cc4)c3=O)O2)c(=O)[nH]c1=O` [3d, (3'-azido-3'-deoxytimidine)-2-(3-((4-bromophenoxy)octyl)-2,6-dioxo-2,3-dihydropyrimidin-1(6H)-yl)acetate], for which the CC50 with MT-4 cells [4] is above 100 µM; with WS1 cells, 600 µM.
`Cc1cn([C@H]2C[C@H](N=[N+]=[N-])[C@@H](COC(=O)Cn3c(=O)ccn(CCCCCCCCCCOc4ccc(Br)cc4)c3=O)O2)c(=O)[nH]c1=O` [3e, (3'-azido-3'-deoxytimidine)-2-(3-((4-bromophenoxy)decyl)-2,6-dioxo-2,3-dihydropyrimidin-1(6H)-yl)acetate]: the CC50 in the data set with MT-4 cells [4] is above 100 µM; in the data set with WS1 cells it was 182 µM.
In the same order, the values of `Cc1cn([C@H]2C[C@H](N=[N+]=[N-])[C@@H](COC(=O)Cn3c(=O)ccn(CCCCCCCCCCCCOc4ccc(Br)cc4)c3=O)O2)c(=O)[nH]c1=O` [3f, (3'-azido-3'-deoxytimidine)-2-(3-((4-bromophenoxy)dodecyl)-2,6-dioxo-2,3-dihydropyrimidin-1(6H)-yl)acetate] are above 100 µM and 253 µM.
In the data set on MT-4 cells [4], `Nc1ccn([C@@H]2CS[C@H](COC(=O)Cn3c(=O)ccn(CCCCCCOc4ccc(Br)cc4)c3=O)O2)c(=O)n1` [4c, ((−)-L-2′,3′-dideoxy-3′-thiacytidine)-2-(3-((4-bromophenoxy)hexyl)-2,6-dioxo-2,3-dihydropyrimidin-1(6H)-yl)acetate] returned a CC50 above 100 µM. Besides, the “inhibition of HIV-1 replication” value in the data set on HIV-1 X4LAI.04 (setting [7]) was 0.6 ± 0.2%; in the data set on HIV-1 X4LAI.04 (setting [8]), 99.6 ± 0.1%; with HIV-1 X4LAI.04 (setting [9]), 88.6 ± 2.9%; with HIV-1 X4LAI.04 (setting [10]) it was 14.6 ± 6.5%; with HIV-1 X4LAI.04 (setting [11]) it was 45.7 ± 3.7%. Further, the “inhibition of cumulative production of p24gag” value in the data set on HIV-1 (X4LAI.04) was 99.4 ± 0.4%. Further, the “inhibition of number of CMV DNA copies/μL” value in the data set on CMV (AD169) was determined as 78.7 ± 1.7%. In addition, the “T1/2 of hydrolysis by esterase” value in data set [5] was “about 24 hrs”.
For the compound `Cc1cn([C@H]2C[C@H](N=[N+]=[N-])[C@@H](CO)O2)c(=O)[nH]c1=O` [AZT, 2',3'-dideoxy-3'-azidothymidine], the “inhibition of HIV-1 replication by controls” value with HIV-1 (X4LAI.04) worked out at 97.0 ± 1.6%. In addition, in the data set with CMV, the “effect on CMV replication / anti CMV activity” value is recorded as “does not have any anti CMV activity; also recorded: no effect on CMV replication”. In the data set on MT-4 cells [3], the CC50 was above 100 µM.
In turn, `Nc1nc(O)c2ncn(COC(CO)CO)c2n1` [GCV, ganciclovir, reference compound] displayed a CC50 at 3 days in data set [1] of 500 µM.
With `CC(=O)OC[C@H]1O[C@@H](n2cc(C)c(=O)[nH]c2=O)C[C@@H]1OC(C)=O` [Thymidine diacetate], the “hydrolysis totally completed after” value in data set [6] fell in the range of 5 to 6 h.
